pKi: −log10 of the molar value. Active and inactive are the calls of the source. The rule behind the calls is not given here.
Assays:
[1] = Binding affinity to PKC
U-937 [2] = assay: Induction of human U937 cells attachment at 0.1 to 3000 nM treated for 24 hrs measured after 60 hrs; assay type: functional, cell-based
Outline: (§1)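 U937 cells were seeded, then treated 24 h later across a concentration series. Floating and attached cells were counted separately 60 h after treatment, giving proliferation and attachment read-outs. Data are mean ± SEM of five independent experiments.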

U-937 [3] = assay: Antiproliferative activity against human U937 cells at 0.1 to 3000 nM after 60 hrs; assay type: functional, cell-based; outline: as §1
K562 [4] = assay: Antiproliferative activity against human K562 cells after 60 hrs in presence of PMA; assay type: functional, cell-based
Outline: (§2)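 K562 or MV4-11 cells were seeded, then exposed to compound 24 h later alongside 10 nM PMA. Total cell number was counted 60 h after treatment. Data are mean ± SEM of three independent experiments.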

MV4-11 [5] = assay: Antiproliferative activity against human MV411 cells after 60 hrs in presence of PMA; assay type: functional, cell-based; outline: as §2
[6] = target: T1, Protein kinase C epsilon type (Homo sapiens) (UniProt Q02156); assay: Modulation of PKCepsilon in human K562 cells assessed as […] after 24 hrs by Western blotting analysis; assay type: cell-based
T1 sequence (whole entry): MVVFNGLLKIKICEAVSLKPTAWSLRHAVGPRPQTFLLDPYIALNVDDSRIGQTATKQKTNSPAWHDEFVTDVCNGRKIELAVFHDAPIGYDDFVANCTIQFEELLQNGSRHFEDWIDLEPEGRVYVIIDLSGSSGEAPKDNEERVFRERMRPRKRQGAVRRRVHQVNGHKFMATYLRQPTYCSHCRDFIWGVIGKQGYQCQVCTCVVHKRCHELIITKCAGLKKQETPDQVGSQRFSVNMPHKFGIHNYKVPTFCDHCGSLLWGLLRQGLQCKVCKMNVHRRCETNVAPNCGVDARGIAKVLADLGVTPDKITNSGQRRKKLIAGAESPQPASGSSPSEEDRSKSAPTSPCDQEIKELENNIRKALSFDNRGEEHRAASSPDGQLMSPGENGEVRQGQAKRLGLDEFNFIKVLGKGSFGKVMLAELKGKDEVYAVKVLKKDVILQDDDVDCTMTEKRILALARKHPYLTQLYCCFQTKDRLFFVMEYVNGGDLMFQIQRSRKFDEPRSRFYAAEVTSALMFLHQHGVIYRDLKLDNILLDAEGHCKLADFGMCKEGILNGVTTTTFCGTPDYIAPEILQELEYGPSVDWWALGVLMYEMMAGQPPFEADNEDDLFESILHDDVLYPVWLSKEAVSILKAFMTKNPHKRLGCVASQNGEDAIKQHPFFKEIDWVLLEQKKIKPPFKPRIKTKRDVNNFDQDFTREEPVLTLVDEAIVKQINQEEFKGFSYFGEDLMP
Outline: (§3)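 K562 cells (150,000 cells/ml) treated 24 hr after plating with a dose range for 24 hr. Total cell lysates analysed by Western blot for C1 domain-containing proteins, with actin as loading control. Representative of three independent experiments.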

[7] = target: T2, Ras guanyl-releasing protein 3 (Homo sapiens) (UniProt Q8IV61); assay: Modulation of RASGRP3 in human K562 cells assessed as […] after 24 hrs by Western blotting analysis; assay type: cell-based; outline: as §3
T2 sequence (whole entry): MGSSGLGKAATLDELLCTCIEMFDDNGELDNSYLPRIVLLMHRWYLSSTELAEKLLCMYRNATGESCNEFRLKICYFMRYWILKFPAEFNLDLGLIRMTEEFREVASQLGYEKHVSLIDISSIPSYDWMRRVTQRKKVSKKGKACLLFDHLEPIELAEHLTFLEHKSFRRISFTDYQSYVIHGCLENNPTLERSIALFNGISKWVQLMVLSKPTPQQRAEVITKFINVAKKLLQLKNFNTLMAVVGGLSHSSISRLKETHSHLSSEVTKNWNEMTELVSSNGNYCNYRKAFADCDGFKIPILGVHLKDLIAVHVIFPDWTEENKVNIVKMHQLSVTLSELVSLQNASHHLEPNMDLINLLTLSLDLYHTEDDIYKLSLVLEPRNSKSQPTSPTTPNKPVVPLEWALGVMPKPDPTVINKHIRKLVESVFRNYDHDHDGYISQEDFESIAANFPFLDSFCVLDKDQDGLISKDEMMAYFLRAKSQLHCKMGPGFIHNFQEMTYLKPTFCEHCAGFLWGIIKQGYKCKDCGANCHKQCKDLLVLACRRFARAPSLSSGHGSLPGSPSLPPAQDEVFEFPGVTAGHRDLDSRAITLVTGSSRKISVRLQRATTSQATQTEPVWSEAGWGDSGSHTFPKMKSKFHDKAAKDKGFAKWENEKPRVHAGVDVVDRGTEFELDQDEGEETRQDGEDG

K562 [8] = assay: Inhibition of PMA-induced human K562 cell attachment treated for 24 hrs measured after 60 hrs; assay type: functional, cell-based
MV4-11 [9] = assay: Inhibition of PMA-induced human MV411 cell attachment treated for 24 hrs measured after 60 hrs; assay type: functional, cell-based
K562 [10] = assay: Inhibition of bryostatin1-induced human K562 cell attachment treated for 24 hrs measured after 60 hrs; assay type: functional, cell-based
MV4-11 [11] = assay: Inhibition of bryostatin1-induced human MV411 cell attachment treated for 24 hrs measured after 60 hrs; assay type: functional, cell-based
K562 [12] = assay: Antiproliferative activity against human K562 cells after 60 hrs in presence of PMA
MV4-11 [13] = assay: Antiproliferative activity against human MV411 cells after 60 hrs in presence of PMA
U-937 [14] = assay: Inhibition of PMA-induced human U937 cell attachment treated for 24 hrs measured after 60 hrs; assay type: functional, cell-based
Outline: (§4)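 Floating and attached cells counted 60 hr after treatment, giving proliferation (total count) and attachment. Mean ± SEM of five independent experiments.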

U-937 [15] = assay: Inhibition of PMA-induced human U937 cells antiproliferation activity after 60 hrs; assay type: functional, cell-based; outline: as §4
[16] = target: Protein kinase C beta type (Homo sapiens) (UniProt P05771); assay: Modulation of PKCbeta in human K562 cells assessed as protein down-regulation after 24 hrs by Western blotting analysis; assay type: cell-based; outline: as §3
[17] = target: Protein kinase C delta type (Homo sapiens) (UniProt Q05655); assay: Modulation of PKCdelta in human K562 cells assessed as protein down-regulation after 24 hrs by Western blotting analysis; assay type: cell-based; outline: as §3
U-937 [18] = assay: Induction of human U937 cells attachment at 0.1 to 1000 nM treated for 24 hrs measured after 60 hrs; assay type: functional, cell-based; outline: as §4
U-937 [19] = assay: Antiproliferative activity against human U937 cells at 0.1 to 1000 nM after 60 hrs; assay type: functional, cell-based; outline: as §4

Chain of Protein kinase C delta type (Homo sapiens) (Q05655 whole entry, looked up): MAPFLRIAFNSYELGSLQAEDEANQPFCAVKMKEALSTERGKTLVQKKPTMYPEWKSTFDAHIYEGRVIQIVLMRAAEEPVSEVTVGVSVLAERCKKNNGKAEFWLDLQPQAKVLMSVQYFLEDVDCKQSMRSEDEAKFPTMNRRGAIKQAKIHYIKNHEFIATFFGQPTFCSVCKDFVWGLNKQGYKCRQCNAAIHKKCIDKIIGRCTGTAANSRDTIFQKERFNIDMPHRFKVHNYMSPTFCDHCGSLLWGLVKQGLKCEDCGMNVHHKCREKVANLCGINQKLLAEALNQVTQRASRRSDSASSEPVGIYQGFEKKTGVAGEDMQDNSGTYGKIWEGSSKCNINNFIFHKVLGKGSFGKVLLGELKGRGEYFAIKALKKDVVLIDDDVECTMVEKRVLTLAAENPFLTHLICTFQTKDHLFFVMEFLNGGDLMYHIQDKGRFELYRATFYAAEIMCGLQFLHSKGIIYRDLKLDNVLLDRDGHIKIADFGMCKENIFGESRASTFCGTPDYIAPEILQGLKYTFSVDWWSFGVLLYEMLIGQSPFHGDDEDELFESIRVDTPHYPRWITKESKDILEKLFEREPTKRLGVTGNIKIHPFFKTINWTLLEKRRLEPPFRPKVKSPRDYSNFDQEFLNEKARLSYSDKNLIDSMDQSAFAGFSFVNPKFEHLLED
Chain of Protein kinase C beta type (Homo sapiens) (P05771 2-671 limits assumed): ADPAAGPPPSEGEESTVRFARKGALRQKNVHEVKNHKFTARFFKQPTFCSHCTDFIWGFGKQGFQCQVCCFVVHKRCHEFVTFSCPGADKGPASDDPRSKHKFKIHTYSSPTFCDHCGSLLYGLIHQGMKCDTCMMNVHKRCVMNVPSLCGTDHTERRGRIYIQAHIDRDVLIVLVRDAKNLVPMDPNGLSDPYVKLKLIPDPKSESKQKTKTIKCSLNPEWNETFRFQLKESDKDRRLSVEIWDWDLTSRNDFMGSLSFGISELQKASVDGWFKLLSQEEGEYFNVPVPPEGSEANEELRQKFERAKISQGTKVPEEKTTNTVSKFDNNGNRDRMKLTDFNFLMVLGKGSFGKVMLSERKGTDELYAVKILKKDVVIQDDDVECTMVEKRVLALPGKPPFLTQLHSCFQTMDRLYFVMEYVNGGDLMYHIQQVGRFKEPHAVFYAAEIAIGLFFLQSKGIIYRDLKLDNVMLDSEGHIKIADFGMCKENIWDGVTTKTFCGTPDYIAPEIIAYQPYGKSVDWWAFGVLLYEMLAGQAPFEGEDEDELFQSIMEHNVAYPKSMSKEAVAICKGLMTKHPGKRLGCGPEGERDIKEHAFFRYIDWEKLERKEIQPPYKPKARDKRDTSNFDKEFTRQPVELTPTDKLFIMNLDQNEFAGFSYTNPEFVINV

Compound | pKi [1] | Activity (U-937 [2]) | Activity (U-937 [3]) | Activity (K562 [4]) | Activity (MV4-11 [5]) | Activity [6] | Activity [7] | inhibition (K562 [8]) | inhibition (MV4-11 [9]) | inhibition (K562 [10]) | inhibition (MV4-11 [11]) | Activity (K562 [12]) | Activity (MV4-11 [13]) | inhibition (U-937 [14]) | inhibition (U-937 [15]) | Activity [16] | Activity [17] | Activity (U-937 [18]) | Activity (U-937 [19])
C=C1C[C@H]2C[C@@H]3O[C@@H](CC(=C)C3(C)C)C[C@@H](O)CC(=O)O[C@@H]([C@@H](C)O)C[C@@H]3C/C(=C\C(=O)OC)[C@H](OC(=O)/C=C/C=C/CCC)[C@@](O)(O3)C(C)(C)/C=C/[C@@H](C1)O2 | 8.97 | Active | Active | Dose-dependent effect | Dose-dependent effect | Active | Active | inactive | inactive | Active | Active | Dose-dependent effect | Dose-dependent effect | – | – | – | – | – | –
CCC/C=C/C=C/C(=O)O[C@H]1/C(=C/C(=O)OC)C[C@H]2C[C@H]([C@@H](C)O)OC(=O)C[C@H](O)C[C@@H]3C[C@H](OC(C)=O)C(C)(C)[C@](O)(C[C@@H]4C/C(=C/C(=O)OC)C[C@H](/C=C/C(C)(C)[C@]1(O)O2)O4)O3 | – | – | – | – | – | inactive | inactive | – | – | – | – | – | – | Dose-dependent effect | Dose-dependent effect | Active | Active | – | –
CCCCCCCCCCCCCC(=O)O[C@@H]1[C@@H](C)[C@@]2(O)[C@@H](C=C(CO)C[C@]3(O)C(=O)C(C)=C[C@@H]23)[C@@H]2C(C)(C)[C@]12OC(C)=O | – | – | – | – | – | Active | Active | – | – | – | – | – | – | – | – | – | – | Active | Active

— ChEMBL document CHEMBL2029315 (Bioorg Med Chem Lett, 2012)
